Here are results for two compounds from ChEMBL document CHEMBL1127335, “Inhibitors of acyl-CoA: cholesterol O-acyl transferase (ACAT) as hypocholesterolemic agents. 6. The first water-soluble ACAT inhibitor with lipid-regulating activity” (J Med Chem, 1994).

Data set [1] can be described thus: Partition coefficient was measured by the shake flask method at pH 7.4. Format: physicochemical. Particulars: octanol/water. An outline of the steps:
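Log P determined by shake-flask partitioning at pH 7.4.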

Data set [2] has as its target T1, Sterol O-acyltransferase 1 (Rattus norvegicus, UniProt O70536).
T1 sequence (O70536 whole entry): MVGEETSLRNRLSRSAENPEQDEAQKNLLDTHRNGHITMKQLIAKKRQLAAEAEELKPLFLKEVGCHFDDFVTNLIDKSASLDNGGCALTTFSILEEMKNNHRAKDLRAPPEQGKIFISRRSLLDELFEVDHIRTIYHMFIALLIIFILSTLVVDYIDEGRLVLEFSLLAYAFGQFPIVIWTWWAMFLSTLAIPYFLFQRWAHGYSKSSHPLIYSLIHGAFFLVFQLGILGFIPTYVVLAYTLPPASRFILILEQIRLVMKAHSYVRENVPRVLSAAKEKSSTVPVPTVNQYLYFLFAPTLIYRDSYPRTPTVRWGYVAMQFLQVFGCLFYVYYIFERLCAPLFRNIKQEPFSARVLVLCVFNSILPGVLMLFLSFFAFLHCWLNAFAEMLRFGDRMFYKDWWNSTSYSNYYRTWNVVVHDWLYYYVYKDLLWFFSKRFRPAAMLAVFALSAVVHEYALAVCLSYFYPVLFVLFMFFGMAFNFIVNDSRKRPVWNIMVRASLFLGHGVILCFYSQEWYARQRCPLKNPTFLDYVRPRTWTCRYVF
The data set can be described thus: Compound was evaluated for the Acyl coenzyme A:cholesterol acyltransferase inhibition using microsomes isolated from the livers of cholesterol fed rats. Details: species or system Liver. The method in brief: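 Liver microsomes prepared from cholesterol-fed rats used as ACAT source. IC50 determined from four drug concentrations per assay, in four separate assays, and reported as the mean.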

The subject of another data set is Caco-2. The data set can be described thus: Activity of compound in an intestine model using Caco-2 cells. The data set is classed as functional, cell-based. The settings on record: Homo sapiens, Caco-2, Intestine. The method in brief: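 CaCo-2 intestinal cells incubated with radiolabeled oleic acid in the presence of test agent; ACAT activity in intact cells read as oleate incorporation into cholesteryl esters, with triglyceride and phospholipid incorporation also followed up to 100 µM. IC50 averaged over three separate experiments.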

For data set [3], the system named is Rattus norvegicus. The data set can be described thus: […] activity in rats at a dose of 1 mg/kg of compound was determined. Format: functional. The method in brief:
(§1)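 Acute model in rats: one dose given, then ad libitum overnight feeding of chow supplemented with peanut oil (5.5%), cholesterol (1.5%) and cholic acid (0.5%). Plasma cholesterol measured; n = 5/group; mean ± SEM; percent change relative to PCC-fed controls. ED50 is the dose that lowers plasma cholesterol by 50%.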

Data set [4] has as its system Rattus norvegicus. Briefly: […] activity in rats at a dose of 10 mg/kg was determined. Format: functional. An outline of the steps:
as §1

Data set [5] concerns Rattus norvegicus. The data set can be described thus: […] activity in rats at a dose of 3 mg/kg of compound was determined. The data set is classed as functional. The method in brief:
as §1

Data set [6] has as its system Rattus norvegicus. Briefly: […] activity in rats at a dose of 30 mg/kg was determined. Format: functional. The method in brief: as §1
For data set [7], the system named is Rattus norvegicus. The data set can be described thus: Anti hypercholesterolemic activity in rats at a dose of 0.3 mg/kg of compound was determined. The data set is classed as functional. The method in brief:
as §1

The species named for data set [8] is Rattus norvegicus. The data set can be described thus: Dose required to lower the plasma cholesterol by 50% in rats was determined. The data set is classed as functional. The method in brief: as §1
Data set [9] concerns Rattus norvegicus. The data set can be described thus: Chronic effect on preestablished dyslipidemia in rats for HDL-C at 0.3 mg/kg of compound was determined. Format: functional. An outline of the steps:
(§2)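 Plasma total cholesterol measured; HDL-C separated by dextran sulfate precipitation of whole plasma, nonHDL-C derived. n = 5/group, mean ± SEM, % change versus PCC-fed controls; chow-fed controls included.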

The subject of data set [10] is Rattus norvegicus. Briefly: Chronic effect on preestablished dyslipidemia in rats for HDL-C at 10 […] of compound was determined. Format: functional. An outline of the steps:
as §2

Data set [11] relates to Rattus norvegicus. Briefly: Chronic effect on preestablished dyslipidemia in rats for HDL-C at 1 mg/kg of compound was determined. The data set is classed as functional. The method in brief: as §2
Data set [12] relates to Rattus norvegicus. The data set can be described thus: Chronic effect on preestablished dyslipidemia in rats for HDL-C at 30 mg/kg of compound was determined. Format: functional. An outline of the steps:
as §2

In data set [13] the test system is Rattus norvegicus. Briefly: Chronic effect on preestablished dyslipidemia in rats for HDL-C at 3 mg/kg of compound was determined. Format: functional. An outline of the steps: as §2
Data set [14] deals with Rattus norvegicus. Briefly: Chronic effect on preestablished dyslipidemia in rats for nonHDL-C at 0.3 mg/kg of compound was determined. Format: functional. The method in brief:
as §2

For data set [15], the system named is Rattus norvegicus. The data set can be described thus: Chronic effect on preestablished dyslipidemia in rats for nonHDL-C at 10 mg/kg of compound was determined. The data set is classed as functional. The method in brief:
as §2

Data set [16] concerns Rattus norvegicus. The data set can be described thus: Chronic effect on preestablished dyslipidemia in rats for nonHDL-C at 1 mg/kg of compound was determined. Format: functional. The method in brief:
as §2

In data set [17] the test system is Rattus norvegicus. The data set can be described thus: Chronic effect on preestablished dyslipidemia in rats for nonHDL-C at 30 mg/kg of compound was determined. Format: functional. The method in brief: as §2
Data set [18] deals with Rattus norvegicus. The data set can be described thus: Chronic effect on preestablished dyslipidemia in rats for nonHDL-C at 3 mg/kg of compound was determined. Format: functional. An outline of the steps: as §2
Data set [19] concerns Rattus norvegicus. The data set can be described thus: Chronic effect on preestablished dyslipidemia in rats for total cholesterol at 0.3 mg/kg of compound was determined. The data set is classed as functional. An outline of the steps: as §2
Data set [20] has as its system Rattus norvegicus. The data set can be described thus: Chronic effect on preestablished dyslipidemia in rats for total cholesterol at 1 mg/kg of compound was determined. The data set is classed as functional. An outline of the steps: as §2
Data set [21] deals with Rattus norvegicus. The data set can be described thus: Chronic effect on preestablished dyslipidemia in rats for total cholesterol at 10 mg/kg of compound was determined. Format: functional. An outline of the steps:
as §2

Data set [22] has as its system Rattus norvegicus. The data set can be described thus: Chronic effect on preestablished dyslipidemia in rats for total cholesterol at 3 mg/kg of compound was determined. Format: functional. The method in brief: as §2
In data set [23] the test system is Rattus norvegicus. Briefly: Chronic effect on preestablished dyslipidemia in rats for total cholesterol at 30 mg/kg of compound was determined. Format: functional. The method in brief:
as §2

Data set [24] addresses T1, Sterol O-acyltransferase 1. The data set can be described thus: Compound was evaluated for the Acyl coenzyme A:cholesterol acyltransferase inhibition using microsomes isolated from the livers of cholesterol fed rats. Details: species or system Liver. An outline of the steps: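 Liver microsomes from cholesterol-fed rats served as the ACAT source. IC50 was determined in four separate assays, each using four drug concentrations, and averaged.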

Data set [25] deals with Rattus norvegicus. The data set can be described thus: […] activity in rats at a dose of 10 mg/kg of compound was determined. Format: functional. An outline of the steps: as §1
The subject of data set [26] is Rattus norvegicus. Briefly: […] activity in rats at a dose of 100 mg/kg of compound was determined. The data set is classed as functional. An outline of the steps:
as §1

In data set [27] the test system is Rattus norvegicus. The data set can be described thus: […] activity in rats at a dose of 30 mg/kg of compound was determined. The data set is classed as functional. The method in brief: as §1
The subject of data set [28] is Rattus norvegicus. The data set can be described thus: Chronic effect on preestablished dyslipidemia in rats for HDL-C at 100 mg/kg of compound was determined. The data set is classed as functional. An outline of the steps: as §2
The test system of data set [29] is Rattus norvegicus. Briefly: Chronic effect on preestablished dyslipidemia in rats for HDL-C at 10 mg/kg of compound was determined. Format: functional. An outline of the steps:
as §2

Data set [30] has as its system Rattus norvegicus. Briefly: Chronic effect on preestablished dyslipidemia in rats for nonHDL-C at 100 mg/kg of compound was determined. The data set is classed as functional. An outline of the steps: as §2
The test system of data set [31] is Rattus norvegicus. The data set can be described thus: Chronic effect on preestablished dyslipidemia in rats for total cholesterol at 100 mg/kg of compound was determined. Format: functional. An outline of the steps:
as §2

pIC50: −log10 of the molar value.

With `CC(C)c1cccc(C(C)C)c1OC(=O)[N-]S(=O)(=O)Oc1c(C(C)C)cccc1C(C)C.[Na+]`, the log distribution coefficient (logD) (as a rule, the decadic logarithm of the distribution of all forms, ionised or not, between an organic phase and buffer at a given pH) in [1] came to 2.98. In addition, the figures for the negative logarithm of the IC50 (pIC50) (in data set [2]; with Caco-2) were 5.28 and 6.03, respectively. The Activity in the data set with Rattus norvegicus [3] was determined as 98; with Rattus norvegicus [4], 56; with Rattus norvegicus [5], 78; with Rattus norvegicus [6] it was 50; with Rattus norvegicus [7] it was 142. Further, the 50% effect level in the data set filed under Rattus norvegicus [8] (ED50) was put at a dose of 1.8 mg/kg. Further, the Effect in the data set with Rattus norvegicus [9] turned out to be 11 mg/dL; with Rattus norvegicus [10] it was 52 mg/dL; in the data set on Rattus norvegicus [11], 25 mg/dL; with Rattus norvegicus [12] it was 44 mg/dL; in the data set on Rattus norvegicus [13], 39 mg/dL; with Rattus norvegicus [14] it was 192 mg/dL. Besides, the Effect is 59 mg/dL with Rattus norvegicus [15]; 102 mg/dL in the data set on Rattus norvegicus [16]; 47 mg/dL in the data set with Rattus norvegicus [17]; 53 mg/dL with Rattus norvegicus [18]; 204 mg/dL in the data set with Rattus norvegicus [19]; 127 mg/dL in the data set with Rattus norvegicus [20]. Moreover, the Effect in the data set on Rattus norvegicus [21] amounted to 111 mg/dL; with Rattus norvegicus [22], 92 mg/dL; in the data set on Rattus norvegicus [23], 91 mg/dL.
On to `CCCCCCCN(CCCCCSc1nc(-c2ccccc2)c(-c2ccccc2)[nH]1)C(=O)Nc1ccc(F)cc1F` [LECIMIBIDE], for which the pIC50 (in general, the IC50 on a negative log10 scale, so that one unit is a factor of ten) in data set [24] is 7.74. Also, the Activity in the data set on Rattus norvegicus [3] amounted to 158; with Rattus norvegicus [25], 77; in the data set with Rattus norvegicus [26], 79; in the data set on Rattus norvegicus [5] it was 122; in the data set with Rattus norvegicus [27] it was 74. Also, it took a dose of 15.2 mg/kg to reach the 50% effect level in the data set listed under Rattus norvegicus [8] (ED50). Besides, the Effect in the data set on Rattus norvegicus [28] came out at 32 mg/dL; in the data set on Rattus norvegicus [29], 18 mg/dL; in the data set on Rattus norvegicus [11] it was 10 mg/dL; in the data set with Rattus norvegicus [12], 21 mg/dL; in the data set with Rattus norvegicus [13], 14 mg/dL; in the data set with Rattus norvegicus [30], 87 mg/dL. Also, the Effect with Rattus norvegicus [15] worked out at 135 mg/dL; in the data set on Rattus norvegicus [16], 234 mg/dL; with Rattus norvegicus [17], 98 mg/dL; in the data set with Rattus norvegicus [18] it was 203 mg/dL; in the data set with Rattus norvegicus [20], 244 mg/dL; with Rattus norvegicus [31], 119 mg/dL. In addition, the Effect amounted to 154 mg/dL with Rattus norvegicus [21], 217 mg/dL in the data set on Rattus norvegicus [22] and 120 mg/dL in the data set on Rattus norvegicus [23].
